The text below walks through data of PubChem BioAssay AID463111 (Johns Hopkins Ion Channel Center, 2010).

Screen size: about 310,000 compounds; about 2,800 (0.9%) were called active. The sample holds actives, similar compounds and a random draw of the others, so the mix is not that of the screen.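 How the source made its calls: active means B-score of the integrated calcium signal more than 4 SD below the library mean, with starting fluorescence not abnormally high; inactive means the rest.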

The test in a line: RGS4 potentiators or activators, primary screen, cell-based, HEK293 M3R inducible RGS4, calcium flux (AID 463111).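 On B-score: negative B-score means reduced calcium response which marks RGS4 activation or potentiation.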 As to conditions: HEK293 M3R/inducible RGS4, carbachol calcium flux Fluo4, at 10 µM; active compounds read low. The method, boiled down:
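Also added: carbachol at ECmax as muscarinic agonist stimulus; Assay system: HEK293 cells with stable M3R and inducible RGS4; Timing: overnight RGS4 induction, 30 min dye load 37 °C, 20 min compound RT; Measured by: Fluo4-AM (2 µM) calcium-flux fluorescence, kinetic read.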
Take `Cc1ccc(-n2c(-c3ccc(Cl)cc3)n[nH]c2=S)cc1`: the B-score result was “inactive”.
Regarding `CCOc1ccc(N(C)S(=O)(=O)c2cnc[nH]2)cc1`, the B-score result was “inactive”.
On to `CC(=O)c1ccc(OCC(O)CN2CCN(S(=O)(=O)c3cccc(Br)c3)CC2)cc1` (configuration not stated), for which the B-score entry is “inactive”.
For `O=S(=O)(c1ccc(Br)cc1)n1ccc2ccccc21`, the B-score is -7.7 (active).
To `CC(C)Cn1c(N2CCN(C(=O)/C=C/c3ccccc3)CC2)nc2ccccc21` belongs “inactive”; to `Cc1[nH]n(-c2cccc(Cl)c2)c(=O)c1/C=N/n1c(C)nc2ccccc2c1=O`, “inactive”.
`CCOC(=O)c1c(NC(=O)C(C)Sc2c[nH]c3ccccc23)sc2c1CCC2` (configuration not stated): the B-score was -7.36 (active).
In the case of `CCC(=O)c1ccc(N2CCN(C(=O)c3cc([N+](=O)[O-])ccc3F)CC2)c(F)c1` it was “inactive”.
On to `CN(C(=O)c1cccc(OC2CCN(S(=O)(=O)N(C)C)CC2)c1)C1CCOC1` (configuration not stated), for which the B-score entry was “inactive”.
As for `O=C(NCCCN1CCOCC1)c1cc2c(s1)CCC2`, the B-score result was “inactive”.
`CCOc1ccc(C(CC(=O)O)NC(=O)COc2ccccc2)cc1` (configuration not stated): the B-score is -7.76 (active).
To `CCCNC(=O)CCn1nc(-c2ccccc2)c2ccccc2c1=O` belongs “inactive”; to `CCOC(=O)c1c(NC(=O)CSc2cn(CC)c3ccccc23)sc2c1CCC2`, “inactive”; to `CN1C(=O)c2cccc3c(N)ccc(c23)C1=O`, “inactive”.
`CC(=O)Nc1ccc(/C(C)=N/NC(=O)CN(c2ccccc2Br)S(C)(=O)=O)cc1`: the B-score entry was “inactive”.
For `CC(C)=CCCC(C)CN1CCC(n2nccc2NC(=O)c2ccccc2)CC1` (configuration not stated), the B-score result is “inactive”.
For the compound `CC1CCN(C(=O)COC(=O)c2cc(S(=O)(=O)N3CCOCC3)ccc2Cl)CC1`, the B-score entry is “inactive”.
As to `O=C(CN1CCC(NC(=O)C2CC2)CC1)Nc1ccccc1[N+](=O)[O-]`, the B-score entry is “inactive”.
In the case of `N=c1c2c3c(sc2nc2n1CCCCC2)CCCC3`, the B-score is -8.12 (active).
Take `CSc1ccc(/C=C2\NC(=O)NC2=O)cc1`: the B-score entry is “inactive”.
`CCOc1ccc(NC(=O)CN(C)CC(=O)NC(C)c2ccccc2)cc1OCC` (configuration not stated): the B-score entry was “inactive”.
`O=c1[nH]cccc1-c1nc2ccccc2n1Cc1ccc(Cl)cc1`: the B-score result is “inactive”.
With `CCN1C(=O)[C@H]2[C@@H](c3ccc(C)cc3)N3C(=O)N(c4cccc(Br)c4)C(=O)[C@@]3(CC)[C@H]2C1=O`, the B-score result is “inactive”.
Turning to `CCCCn1c(N)c(N(CC(C)C)C(=O)C2CSC3(C)CCC(=O)N23)c(=O)[nH]c1=O` (configuration not stated), the B-score entry is “inactive”.
For the compound `CN1CCN(c2ccc(S(=O)(=O)Nc3ccccc3)cc2[N+](=O)[O-])CC1`, the B-score is -8.35 (active).
As to `NC1=NC(c2ccc([N+](=O)[O-])cc2)N(c2ccc(F)cc2)C(N)=N1` (configuration not stated), the B-score entry is “inactive”.
To `CC1=C(C(=O)N(C)C)C(c2ccccc2OC(F)F)NC(=O)N1` (configuration not stated) belongs “inactive”.
As for `COc1cccc(NC(=O)CN2CCN(c3nc(-c4cccc(OC)c4)cs3)CC2)c1`, the B-score result is “inactive”.
As for `Cc1cccc(CC(=O)N2CCN=C2SCc2ccc([N+](=O)[O-])cc2)c1`, the B-score entry was “inactive”.
For `CC(C)NC(=O)C(=O)NCCCOC(C)C`, the B-score result is “inactive”.
In the case of `O=C(CN1C(=O)COc2ccccc21)NCCN1CCc2ccccc2C1` it was “inactive”; in that of `Cc1ccc(NC(=O)c2oc3ccccc3c2C)c([N+](=O)[O-])c1`, “inactive”.
In the case of `N#CC1(C#N)C(C(=O)C23CC4CC(CC(C4)C2)C3)C12CCOCC2` (configuration not stated), the B-score result was “inactive”.
As to `CN1C(=O)/C(=C/c2ccc(C(=O)NC3CCCC3)cc2)Oc2ccccc21`, the B-score entry was “inactive”.
Consider `Cc1c(NC(=O)Nc2cccc([N+](=O)[O-])c2)c(=O)n(-c2ccccc2)n1C`, for which the B-score result was “inactive”.
With `C/C=C(\C)C(=O)N1CC2(CC(c3cccc(NC(=O)CCCCC)c3)=NO2)C[C@@H]1C(N)=O` (some centres not stated), the B-score entry was “inactive”.
`Cc1ccnc(SCCn2c(N(C)Cc3ccccc3)nc3c2c(=O)n(C)c(=O)n3C)n1`: the B-score is -7.93 (active).
As to `Cc1ccc(Cl)c(OCC(=O)NN2CCN(C)CC2)c1`, the B-score result is “inactive”.
For `NC(=O)Nc1ccccc1C(=O)NCCc1ccccc1`, the B-score entry is “inactive”.
In the case of `Cc1ccc(OCCOc2cccc(/C=N/NC(N)=O)c2)cc1`, the B-score result is “inactive”.
Consider `Cc1onc(-c2c(F)cccc2Cl)c1C(=O)N(C)CC(=O)Nc1cccc(F)c1`, for which the B-score entry was “inactive”.
In the case of `CC(C)CCn1c(CN(C)Cc2ccccc2)nc2c1c(=O)n(C)c(=O)n2C`, the B-score result was “inactive”.
On to `Cc1ccccc1-c1nc(CS(=O)(=O)CC(=O)NC(C)c2ccccc2)c(C)o1` (configuration not stated), for which the B-score result was “inactive”.
For `CCOc1ccc(N2C(=O)Nc3ccccc3C2(O)C(=O)NCc2ccco2)cc1` (configuration not stated), the B-score entry was “inactive”.
`Cn1nnnc1SCC(=O)Nc1nc2ccccc2s1`: the B-score is -7.23 (active).
With `COc1ccccc1C(=O)N/C(=C/c1ccc2c(c1)OCO2)C(=O)Nc1cccc(C(=O)O)c1`, the B-score entry was “inactive”.
To `O=C(NCCc1c[nH]c2ccccc12)c1cc2ccccc2oc1=O` belongs “inactive”; to `CCN(Cc1ccncc1)C(=O)CCc1ccccc1`, “inactive”; to `CCC1CCCCN1CCCNC(=O)C1CCC(Cn2c(=O)[nH]c3ccccc3c2=O)CC1` (configuration not stated), “inactive”.
Turning to `O=C(Nc1nccs1)C1CCN(S(=O)(=O)c2ccc(Cl)c(C(F)(F)F)c2)CC1`, the B-score result was “inactive”.
As to `COC(=O)c1ccccc1NC(=O)CN(Cc1ccc(Cl)cc1)S(C)(=O)=O`, the B-score result is “inactive”.
In the case of `Cc1oc2c(F)c(F)c(F)c(F)c2c1S(=O)(=O)Nc1cccc(C(F)(F)F)c1` it was -9.29 (active); in that of `COc1ccccc1-c1cnn2c(N3CCOCC3)cc(C)nc12`, “inactive”; in that of `COC(=O)c1ccc(COc2ccc(/C=C/C(=O)c3ccc(OC)c(CSCC(=O)O)c3)cc2OC)cc1`, “inactive”.
In the case of `CCOC(=O)C1C(c2ccc(Cl)cc2)NC(=S)NC1(O)C(F)(F)F` (configuration not stated) it was “inactive”; in that of `COc1cc(Cl)ccc1OCc1cc(C(=O)N2CC[C@@H]3CCCC[C@H]3C2)no1`, “inactive”; in that of `Cc1ccc(NC(=O)COc2ccc(/C=C3/NC(=O)NC3=O)cc2)cc1`, “inactive”.
For the compound `CCCCCCCC(=O)NC(Nc1ccccc1OC)C(Cl)(Cl)Cl` (configuration not stated), the B-score was -8.57 (active).
In the case of `Cc1cc(-c2nnc(SCC(=O)Nc3ccc(F)cc3)n2N)n[nH]1`, the B-score entry is “inactive”.
Regarding `O=c1cc(CO)oc(C(Nc2cccc([N+](=O)[O-])c2)c2ccccn2)c1O` (configuration not stated), the B-score entry was “inactive”.
To `CC(C)OC(=O)c1sc2nc3c(cc2c1N)C(=O)CCC3` belongs “inactive”.
In the case of `O=C(CN1CCCCCC1)Nc1ccc(Br)cc1[N+](=O)[O-]` it was “inactive”; in that of `CC(C)c1ccc2c(c1)c(SC(C)(C)C)c(CC(C)(C)C(=O)O)n2Cc1ccc(Cl)cc1`, -7.99 (active).
For `Cc1cc2oc(=O)cc(CN(C)Cc3ccc(OC(F)F)cc3)c2cc1Cl`, the B-score was -7.56 (active).
Consider `CCCCOc1ccc(N(CC(=O)NCC2CCCO2)C(=O)CCC(=O)Nc2cc(C)ccn2)cc1` (configuration not stated), for which the B-score entry is “inactive”.
For the compound `Cc1cccc2c1-c1sc(C(=O)NCCCN3CCc4ccccc4C3)cc1CO2`, the B-score is -7.27 (active).
As for `C=CCn1c(SCC(=O)Nc2nc3ccccc3s2)nnc1-c1ccccc1O`, the B-score result is “inactive”.
Regarding `O=C(O)c1ccc(Cn2c(=S)[nH]c3cc(Cl)ccc3c2=O)cc1`, the B-score result was “inactive”.
For the compound `COc1cccc(C(=O)OCc2cc(=O)oc3c(C)c(C)ccc23)c1OC`, the B-score result is “inactive”.
For `O=[N+]([O-])c1cc([N+](=O)[O-])c(Oc2cc(F)cc(F)c2F)cc1NN1CCCCC1`, the B-score was -7.39 (active).
Regarding `O=C(NCc1ccncc1)C1CCN(C(=O)c2cccc(Cl)c2)CC1`, the B-score entry was “inactive”.
For the compound `Cc1cccc(NS(=O)(=O)c2ccc(C(=O)NCC(C)(C)N3CCOCC3)cc2)c1C`, the B-score entry is “inactive”.
In the case of `CCOC(=O)c1cccc(NC(=O)c2ccc(F)cc2F)c1` it was “inactive”.
Take `CN(C)CCOC(=O)C(c1ccccc1)C1(O)CCCC1` (configuration not stated): the B-score result is “inactive”.
In the case of `CN(C)S(=O)(=O)c1cccc(-c2nn(-c3ccccc3)cc2/C=C2\SC(=S)N(CC(=O)O)C2=O)c1` it was “inactive”; in that of `CC(C)C(c1nnnn1CCc1ccccc1)N1CCN(C(=O)c2ccco2)CC1` (configuration not stated), -10.4 (active).
With `OCCC1CN(Cc2ccc3nsnc3c2)CCN1C1CCCCC1` (configuration not stated), the B-score entry was “inactive”.
`Cc1ccc(C(=O)N/C(=C\c2cccs2)C(=O)NCCc2ccccn2)cc1C`: the B-score result is “inactive”.
Turning to `O=C1c2ccccc2C(=O)N1c1cccc2ccccc12`, the B-score entry was “inactive”.
Regarding `COc1ccc(C(=O)Nc2nc(-c3ccc(S(=O)(=O)N4CCOCC4)cc3)cs2)cc1`, the B-score is -7.75 (active).
To `COc1ccc(CC2(CO)CCN(Cc3cnn(C)c3)CC2)cc1` belongs “inactive”.
In the case of `COC(=O)c1cc2nc(-c3ccccc3)cc(C(F)(F)F)n2n1`, the B-score result was “inactive”.
As for `COc1ccc(CN(C)C(=O)Cc2c[nH]c3ccccc23)c(OC)c1OC`, the B-score entry is “inactive”.
Regarding `Cc1cccc(-c2nc3ccc(C(=O)NCCN4CCN(C)CC4)cc3nc2-c2cccc(C)c2)c1`, the B-score was -8.03 (active).
With `Cc1cc2oc(=O)cc(CN3CCN(Cc4ccccc4)CC3)c2cc1C`, the B-score result is “inactive”.
For the compound `FC(F)(F)c1cnc(Oc2ccccc2-c2nnc(-c3ccc(Cl)cc3)o2)c(Cl)c1`, the B-score result is “inactive”.
On to `O=C(Nc1ccc([N+](=O)[O-])cc1)C1CC12CCC2` (configuration not stated), for which the B-score result is “inactive”.
`CCOC(=O)N1CCN(C(=O)c2ccc(S(=O)(=O)Nc3cccc(C(F)(F)F)c3)cc2)CC1`: the B-score result was “inactive”.
Consider `CN(Cc1ccccc1F)C(=O)C(Cc1ccccc1)NC(=O)c1ccccc1` (configuration not stated), for which the B-score is -7.13 (active).
As for `C=CCOc1ccc(/C=C/C(=O)OCC(=O)NCC2CCCO2)cc1` (configuration not stated), the B-score result is “inactive”.
`COc1cccc(C2c3[nH]c4ccccc4c3CCN2Cc2cccc(C)n2)c1` (configuration not stated): the B-score entry was “inactive”.
With `Cc1ccc(C)c(NC(=O)NNC(=O)c2ccc3ccccc3c2O)c1`, the B-score result was “inactive”.
In the case of `COc1cccc(NC(=S)C(C#N)=C2N(C)c3ccccc3N2C)c1` it was “inactive”; in that of `CN1CCN(CCCNC(=O)c2ccc(/C=C3\Oc4ccccc4N(Cc4ccc(Cl)cc4)C3=O)cc2)CC1`, -7.39 (active).
As to `COc1ccc(-c2csc3ncnc(Oc4ccc5c(C)cc(=O)oc5c4)c23)cc1`, the B-score result was “inactive”.
Take `O=C(NCC1CCCO1)c1cc2c([nH]c3ccccc32)c(-c2ccc(F)cc2)n1` (configuration not stated): the B-score was -11.5 (active).
Consider `CCn1nc(C)c(CNC(=O)C2CCC(=O)N(Cc3cccc(F)c3)C2)c1C` (configuration not stated), for which the B-score result was “inactive”.
Regarding `CCOC(=O)c1c(-c2ccccc2)csc1NC(=S)NC(=O)c1ccccc1`, the B-score result is “inactive”.
For `Cc1ccc(/C=C(\C#N)C(=O)Nc2cccc3ncccc23)o1`, the B-score result was “inactive”.
Turning to `O=C1/C(=C\c2ccsc2)NC(=S)N1c1ccccc1`, the B-score entry was “inactive”.
As to `CC1=C(C)CC2C(=O)N(c3cccc4ccccc34)C(=O)C2C1` (configuration not stated), the B-score result was “inactive”.
In the case of `COCCNc1cc(-c2ccccc2)nc2cc(-c3cccc(F)c3)nn12`, the B-score is -7.61 (active).
